Measured values taken from ChEMBL document CHEMBL4689842, “EUbOPEN Chemogenomics Library wave 1” (2021).

System: HEK-293T
Assay: Multiplex assay against HEK293T;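 as to Population Tubulin-Different-Phenotype (%): share of the cells with healthy nuclei that show this phenotype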
Format: toxicity, cell-based
Settings: human
Summary of the method: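 Tubulin, mitochondrial-mass and membrane-permeability phenotypes are per cents of healthy-nucleus cells. Cells were gated by CellPathfinder machine learning into Hoechst high-intensity objects or normal cells, normal cells into healthy, pyknosed or fragmented nuclei, and pyknosed cells into mitotic or apoptotic. Before that, live cells stained at seeding with Hoechst33342, BioTracker Green Microtubule Cytoskeleton Dye, MitoTracker Red and Annexin V Alexa Fluor 680 were imaged on a CQ1 microscope at 37°C and 5% CO2 after compound addition.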

[1] = 12 h, 1 µM, compound concentration 1 uM, replicate 1
[2] = 12 h, 1 µM, compound concentration 1 uM, replicate 2
[3] = 12 h, 10 µM, compound concentration 10 uM, replicate 1
[4] = 12 h, 10 µM, compound concentration 10 uM, replicate 2
[5] = 24 h, 1 µM, compound concentration 1 uM, replicate 1
[6] = 24 h, 1 µM, compound concentration 1 uM, replicate 2
[7] = 24 h, 10 µM, compound concentration 10 uM, replicate 1
[8] = 24 h, 10 µM, compound concentration 10 uM, replicate 2

## COc1cc2ncnc(Nc3ccc(F)c(Cl)c3)c2cc1NC(=O)/C=C/CN1CCCCC1 [DACOMITINIB ANHYDROUS]
[1]
  Population Apoptotic (%): 34%
  Population Fragmented Nuclei (%): 28%
  Population Healthy Nuclei (%): 32%
  Population Hoechst High Intensity Objects (%): 24%
  Population Membrane Permeable-Phenotype (%): 18%
  Population Mitochondria Different-Phenotype (%): 41%
  Population Mitotic Cells (%): 65%
  Population Normal (%): 75%
  Population Pyknosed Nuclei (%): 38%
  Population Tubulin-Different-Phenotype (%): 72%
  Total Cell Count: 554
[2]
  Population Apoptotic (%): 13%
  Population Fragmented Nuclei (%): 5%
  Population Healthy Nuclei (%): 83%
  Population Hoechst High Intensity Objects (%): 4%
  Population Membrane Permeable-Phenotype (%): 7%
  Population Mitochondria Different-Phenotype (%): 36%
  Population Mitotic Cells (%): 86%
  Population Normal (%): 95%
  Population Pyknosed Nuclei (%): 10%
  Population Tubulin-Different-Phenotype (%): 66%
  Total Cell Count: 1314
[3]
  Population Apoptotic (%): 14%
  Population Fragmented Nuclei (%): 14%
  Population Healthy Nuclei (%): 69%
  Population Hoechst High Intensity Objects (%): 12%
  Population Membrane Permeable-Phenotype (%): 4%
  Population Mitochondria Different-Phenotype (%): 6%
  Population Mitotic Cells (%): 85%
  Population Normal (%): 87%
  Population Pyknosed Nuclei (%): 15%
  Population Tubulin-Different-Phenotype (%): 5%
  Total Cell Count: 670
[4]
  Population Apoptotic (%): 12%
  Population Fragmented Nuclei (%): 5%
  Population Healthy Nuclei (%): 89%
  Population Hoechst High Intensity Objects (%): 2%
  Population Membrane Permeable-Phenotype (%): 2%
  Population Mitochondria Different-Phenotype (%): 11%
  Population Mitotic Cells (%): 87%
  Population Normal (%): 97%
  Population Pyknosed Nuclei (%): 5%
  Population Tubulin-Different-Phenotype (%): 6%
  Total Cell Count: 1444
[5]
  Population Apoptotic (%): 39%
  Population Fragmented Nuclei (%): 27%
  Population Healthy Nuclei (%): 34%
  Population Hoechst High Intensity Objects (%): 22%
  Population Membrane Permeable-Phenotype (%): 9%
  Population Mitochondria Different-Phenotype (%): 63%
  Population Mitotic Cells (%): 60%
  Population Normal (%): 77%
  Population Pyknosed Nuclei (%): 37%
  Population Tubulin-Different-Phenotype (%): 73%
  Total Cell Count: 532
[6]
  Population Apoptotic (%): 6%
  Population Fragmented Nuclei (%): 16%
  Population Healthy Nuclei (%): 79%
  Population Hoechst High Intensity Objects (%): 3%
  Population Membrane Permeable-Phenotype (%): 6%
  Population Mitochondria Different-Phenotype (%): 13%
  Population Mitotic Cells (%): 93%
  Population Normal (%): 96%
  Population Pyknosed Nuclei (%): 4%
  Population Tubulin-Different-Phenotype (%): 54%
  Total Cell Count: 1906
[7]
  Population Apoptotic (%): 18%
  Population Fragmented Nuclei (%): 11%
  Population Healthy Nuclei (%): 79%
  Population Hoechst High Intensity Objects (%): 6%
  Population Membrane Permeable-Phenotype (%): 10%
  Population Mitochondria Different-Phenotype (%): 3%
  Population Mitotic Cells (%): 81%
  Population Normal (%): 94%
  Population Pyknosed Nuclei (%): 9%
  Population Tubulin-Different-Phenotype (%): 10%
  Total Cell Count: 800
[8]
  Population Apoptotic (%): 4%
  Population Fragmented Nuclei (%): 18%
  Population Healthy Nuclei (%): 78%
  Population Hoechst High Intensity Objects (%): 2%
  Population Membrane Permeable-Phenotype (%): 4%
  Population Mitochondria Different-Phenotype (%): 1%
  Population Mitotic Cells (%): 95%
  Population Normal (%): 97%
  Population Pyknosed Nuclei (%): 2%
  Population Tubulin-Different-Phenotype (%): 5%
  Total Cell Count: 2468
